Measurements gathered from unrelated publications.
Lines come from different studies, so protocols differ.
Target: Receptor tyrosine-protein kinase erbB-4 (ERBB4, Homo sapiens, UniProt Q15303)

| Compound | assay | setting | remaining binding |
| --- | --- | --- | --- |
| C[C@H]1CCN(c2nccc(-c3cnn4ncccc34)n2)C1 | binding | 1 µM | 81% |
| Nc1ncc2c(n1)-c1c([nH]c3ccc(C#CC4CC4)cc13)CCCC2 | binding, competition with immobilised ligand | 1 µM | 100% |
| O=C(NCCCN1CCOCC1)c1ccc(Nc2nccc(-c3cc4ccccc4s3)n2)cc1 | binding, competition with immobilised ligand | 1 µM | 86% |
| CC(C)(C)c1ccc(-c2nc(CBr)nn2-c2cccc(O)c2)cc1 | cell-free assay, competition with immobilised ligand | 10 µM | 88% |
| N#Cc1ccccc1CSc1nnc2c(n1)[nH]c1ccccc12 | binding, competition with immobilised ligand | 10 µM | 74% |
| CNC(=O)[C@@H]1CC[C@@H](n2c(-c3ccc4cnccc4c3)nc3ccc(C(=O)NCc4cccc(C(N)=O)c4)cc32)C1 | binding, competition with immobilised ligand | 1 µM | 100% |
| Nc1c(C(=O)NCc2ccc(C(=O)NCCCC3CCCCC3)cc2)cnn1-c1ccccc1 | cell-free assay, competition with immobilised ligand | 0.1 µM | 89% |
| CN(C)c1nccc(-c2cnn3ncccc23)n1 | binding | 1 µM | 81% |
| COc1ccc2c(c1)O[C@@H](c1ccc(OC)c(OC)c1)C[C@H]2NC(=O)C1(c2ccc3c(c2)OC(F)(F)O3)CC1 | cell-free assay, competition with immobilised ligand | 1 µM | 90% |
| N[C@@H]1CCN(c2nccc(-c3cnn4ncccc34)n2)C1 | binding | 1 µM | 100% |
| O=C(c1ccc(Nc2nccc(-c3cc4ccccc4s3)n2)cc1)N1CCC(N2CCCC2)CC1 | binding, competition with immobilised ligand | 1 µM | 93% |
| COc1cnc(Nc2cccc(S(N)(=O)=O)c2)nc1N1CCN(c2ccccc2)C(=O)C1 | binding, competition with immobilised ligand | 1 µM | 100% |
| N#CC1(c2ccccn2)CCN(Cc2cc(C(=O)N3CCCC3)c(=O)n3ccccc23)CC1 | cell-free assay, competition with immobilised ligand | 1 µM | 85% |
| O=C(NCC1CCOCC1)c1n[nH]cc1NC(=O)c1c(F)cccc1F | binding, competition with immobilised ligand | 1 µM | 100% |
| COc1cc(-c2cn(C3CCc4c(F)cccc4N(CC(F)(F)F)C3=O)nn2)ccc1-n1cnc(C)c1 (stereo not shown) | cell-free assay, competition with immobilised ligand | 1 µM | 100% |
| CC1CCCN1c1nccc(-c2cnn3ncccc23)n1 (stereo not shown) | binding | 1 µM | 98% |
| O=C(N[C@H]1CCCCC/C=C\C2C[C@@]2(C(=O)O)NC(=O)[C@@H]2C[C@@H](Oc3ccncc3)CN2C1=O)OC1CCCC1 (stereo partly shown) | binding, competition with immobilised ligand | 1 µM | 100% |
| O=C(c1ccc(Nc2ncc(Cl)c(-c3ccc(Cl)s3)n2)cc1)N1CCC(N2CCCC2)CC1 | binding, competition with immobilised ligand | 1 µM | 100% |
| CCC(=N\O)/C(C)=C/c1ccc(F)cc1 | cell-free assay, competition with immobilised ligand | 1 µM | 66% |
| CN(c1nccc(-c2cnn3ncccc23)n1)C1CC1 | binding | 1 µM | 100% |
| COc1cccc(CNC(=O)c2nc3scc(COCc4ccc(C(=O)O)cc4)c3c(=O)[nH]2)c1 | cell-free assay, competition with immobilised ligand | 1 µM | 86.1% |
| CN(CCCC(F)(F)F)c1nccc(-c2cnn3ncccc23)n1 | binding | 1 µM | 72% |
